Results as given in publication PMC11559620 (Science Advances, 2024).
“Also recorded” adds a separate entry of the source. Read-outs that look alike come from different tables or passages of the source.

Legend:
[1] = system: NHX1; assay: Yeast two-hybrid assay, CMD1 with NHX1; type: cell-based, Arabidopsis; settings: fig. S1A
[2] = target: CML-BD peptide, synthetic peptide of the CML18-binding motif of NHX1 (residues D485 to R518) (Arabidopsis thaliana); assay: ITC
[3] = target: CML-BD peptide, synthetic peptide of the CML18-binding motif of NHX1 (residues D485 to R518) (Arabidopsis thaliana); assay: ITC; remark: listed apart in the source
[4] = system: AXT3K strain; assay: Complementation assay, hygromycin B resistance of yeast AXT3K; type: cell-based, Saccharomyces cerevisiae
[5] = system: CML18; assay: Yeast two-hybrid assay, interaction with CML18; type: cell-based, Arabidopsis; settings: C-terminal cytosolic fragments; selective YNB media
Summary of the method: (§1)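 Strain AH109 was cotransformed with NHX C-terminal fragments in pGBKT7 (GAL4 BD) and CML17 or CML18 in pGADT7 (GAL4 AD), selected on YNB-Trp-Leu. Cultures were grown at 28°C to saturation (OD600 ~2), then 5-μl drops of 10-fold dilutions were spotted on YNB-Trp-Leu, -His-Trp-Leu and -Ade-Trp-Leu. Plates were incubated at 28°C for 3–4 days. p53/pSV40 served as positive control, empty vectors as negative.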

[6] = system: CML18; assay: Bimolecular fluorescence complementation, interaction with CML18; type: cell-based, Arabidopsis; settings: leaves of N. benthamiana
Summary of the method: (§2)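 Agrobacterium GV3101 carrying BiFC constructs was co-infiltrated with a p19-transformed strain into 5- to 6-week-old N. benthamiana leaves. Full-length NHX1 or NHX2 and CML18 were each fused to complementary halves of eYFP. Empty pSPYCE(M) served as negative control. The lower epidermis was imaged by confocal microscopy (515-nm laser, 60× objective) under constant imaging settings, using a YFP filter.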

[7] = system: NHX2; assay: Bimolecular fluorescence complementation, interaction with NHX2; type: cell-based, Arabidopsis; settings: leaves of N. benthamiana
Summary of the method: as §2

[8] = system: C terminus of NHX1; assay: Yeast two-hybrid assay, dimerization with C terminus of NHX1; type: cell-based, Arabidopsis; settings: fig. S2; cytosolic C-terminal domains
[9] = system: CBD; assay: Split-ubiquitin assay, interaction of pore domain with CBD; type: cell-based, Arabidopsis; settings: yeast; YNB without adenine and histidine, 3 days at 28°C
Summary of the method: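 Split-ubiquitin assay in yeast: NHX1 pore domain (residues M1–T292) was fused to Cub-PLV (pMetYCgate). The CBD (S486–G516) or the intervening loop (L453–N480) was fused to NubG (pNXgate32). KAT1 served as dimerisation positive control and CBD negative control. Double transformants were spotted on YNB with and without adenine and histidine. Expression was checked by HA/c-Myc immunoblot.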

[10] = system: yeast vacuoles; assay: Vacuolar pH of yeast by BCECF-AM; type: cell-based, Saccharomyces cerevisiae; settings: n = 8
[11] = system: AXT3K strain; assay: Growth of AXT3K in pH-buffered liquid media with hygromycin B; type: cell-based, Saccharomyces cerevisiae; settings: buffered at acidic or neutral pH; OD600 after 24h
Summary of the method: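 Strain AXT3K (ena1-4, nha1 and nhx1 deletions; HygB-sensitive) carried NHX1 alleles in pDR195, selected on YNB lacking His and Ura. Cultures were grown overnight at 30°C and adjusted to OD600 0.5. Then 20 μl was inoculated into 200 μl liquid medium per well and serially diluted 10-fold. Incubation was at 30°C, with OD600 read at 24 and 48 h. Three independent transformants were tested per construct.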

[12] = system: NHX1 to NHX4; assay: Yeast two-hybrid assay, CML17 with vacuolar NHX1 to NHX4; type: cell-based, Arabidopsis; settings: fig. S1B
Summary of the method: as §1

CMD1: the only calmodulin protein produced in S. cerevisiae
interaction with NHX1 (Y2H) [1]: negative results

B1: CML18, recombinant, purified (natural protein)
chain: MSCDGGKPAPAKLGDEQLAELREIFRSFDQNKDGSLTELELGSLLRSLGLKPSQDQLDTLIQKADRNNNGLVEFSEFVALVEPDLVKCPYTDDQLKAIFRMFDRDGNGYITAAELAHSMAKLGHALTAEELTGMIKEADRDGDGCIDFQEFVQAITSAAFDNAWG
Kd [2]: 2210 nM | Kd [3]: 3020 nM | stoichiometry N (CML-BD binding sites per CML18 monomer) [3]: 2

B2: NHX1: vacuolar K+/H+ exchanger of Arabidopsis; C-terminal T435 to A538 in Y2H (protein, UniProt Q68KI4 435-538, looked up, fragment)
chain: TKPLISYLLPHQNATTSMLSDDNTPKSIHIPLLDQDSFIEPSGNHNVPRPDSIRGFLTRPTRTVHYYWRQFDDSFMRPVFGGRGFVPFVPGSPTERNPPDLSKA
HygB resistance / protein activity in AXT3K ([4]; YPD + HygB (50 μg/ml), 30°C): suppressed the HygB sensitivity | interaction with CML18 (Y2H) [5]: strongly; also recorded: CML18 binding was confirmed | interaction with CML18 (BiFC) [6]: interacted with CML18 | interaction with NHX2 (BiFC) [7]: interacted with NHX2-cYFP | homodimerization / heterodimerization (Y2H) [8]: positive results

B3: pore domain (TM1 to TM9): pore domain of NHX1 (residues M1 to T292) fused to Cub-PLV (protein)
chain: MLDSLVSKLPSLSTSDHASVVALNLFVALLCACIVLGHLLEENRWMNESITALLIGLGTGVTILLISKGKSSHLLVFSEDLFFIYLLPPIIFNAGFQVKKKQFFRNFVTIMLFGAVGTIISCTIISLGVTQFFKKLDIGTFDLGDYLAIGAIFAATDSVCTLQVLNQDETPLLYSLVFGEGVVNDATSVVVFNAIQSFDLTHLNHEAAFHLLGNFLYLFLLSTLLGAATGLISAYVIKKLYFGRHSTDREVALMMLMAYLSYMLAELFDLSGILTVFFCGIVMSHYTWHNVT
modifications: left off: Cub-PLV, end not stated, kept
interaction with CBD (split-ubiquitin) [9]: confirmed

B4: D506N (protein, UniProt Q68KI4 1-538, looked up, variant D506N)
Sodium/hydrogen exchanger 1: MLDSLVSKLPSLSTSDHASVVALNLFVALLCACIVLGHLLEENRWMNESITALLIGLGTGVTILLISKGKSSHLLVFSEDLFFIYLLPPIIFNAGFQVKKKQFFRNFVTIMLFGAVGTIISCTIISLGVTQFFKKLDIGTFDLGDYLAIGAIFAATDSVCTLQVLNQDETPLLYSLVFGEGVVNDATSVVVFNAIQSFDLTHLNHEAAFHLLGNFLYLFLLSTLLGAATGLISAYVIKKLYFGRHSTDREVALMMLMAYLSYMLAELFDLSGILTVFFCGIVMSHYTWHNVTESSRITTKHTFATLSFLAETFIFLYVGMDALDIDKWRSVSDTPGTSIAVSSILMGLVMVGRAAFVFPLSFLSNLAKKNQSEKINFNMQVVIWWSGLMRGAVSMALAYNKFTRAGHTDVRGNAIMITSTITVCLFSTVVFGMLTKPLISYLLPHQNATTSMLSDDNTPKSIHIPLLDQDSFIEPSGNHNVPRPDSIRGFLTRPTRTVHYYWRQFNDSFMRPVFGGRGFVPFVPGSPTERNPPDLSKA
HygB resistance / protein activity in AXT3K ([4]; YPD + HygB (50 μg/ml), 30°C): inactive; also recorded: unable to suppress the sensitivity of the nhx1 mutant to HygB | HygB resistance / protein activity in AXT3K ([4]; in combination with H499L): inactive | interaction with CML18 (Y2H) [5]: lost the ability to bind CML18 | vacuolar pH (pHvac) [10]: overly acidic | activity irrespective of pH of growth media [11]: inactive

B5: CML17: calmodulin-like protein of Arabidopsis, At1g32250 (protein)
chain: MSHKVSKKLDEEQINELREIFRSFDRNKDGSLTQLELGSLLRALGVKPSPDQFETLIDKADTKSNGLVEFPEFVALVSPELLSPAKRTTPYTEEQLLRLFRIFDTDGNGFITAAELAHSMAKLGHALTVAELTGMIKEADSDGDGRINFQEFAKAINSAAFDDIWG
modifications: left off: Gal4 activation domain (vector pGADT7), end not stated, kept
interaction with vacuolar NHX1 to NHX4 (Y2H) [12]: failed to demonstrate interaction
